Cneo AK release: Cryptococcus neoformans cell lysis inducers, primary screen, AK release luminescence, single concentration | lysis activity, % at 15 µM | C. neoformans lysis, adenylate kinase release luminescence, 4 h; normalised: neutral wells 0, clomiphene wells 100 | hit rate 0.2% among 360,000;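 active means mean lysis activity across replicates of at least 80%, whatever share of replicates individually reach that level; inactive means mean lysis activity below 80%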
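Test system: log-phase Cryptococcus neoformans yeast cells. Input: 5 × 10^6 yeast cells/mL. Medium: fresh YPD growth medium. Doses: single dose. Incubation: static 4 h at 37 °C with compound, 1 h detection. Measured by: luminescent adenylate kinase detection reagent. Read-out: signal increase indicating cell lysis. Benchmarks: Clomiphene.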
rRNA inh HTS: reduced GFP signal of wild-type E. coli, primary screen, bacterial rRNA inhibitor project, GFP/RFP fluorescence, OD600, single point. hit rate 1.6% among 350,000. E. coli WT GFP vs humanized-ribosome RFP mutants, 24 h; stronger effect = lower value; DMSO median 0, no signal -100. GFP signal change (wild-type ribosome), % (concentration not given with the values);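 active means significant combined selectivity score with lowered wild-type GFP, culture density cut under 30%, mutant RFP and density less affected; inactive means any of these conditions unmet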
E-sel inducer: E-selectin induction in HUVECs, primary screen, imaging, HUVEC, immunofluorescence imaging, single point; P16581; normalized: neutral wells 0, TNF-alpha wells 100; activation, % at 7.58 µM; hit rate 0.37% among 260,000; AID 686992, 2013;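 active means mean E-selectin-positive cell signal at least 10% of the positive control, reached in at least 60% of replicates, without over 20% cell loss; inconclusive means no rule given, readout overlaps actives, possibly toxicity-flagged; inactive means the rest, including those meeting only one limit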
Target sequence (P16581 whole entry, looked up): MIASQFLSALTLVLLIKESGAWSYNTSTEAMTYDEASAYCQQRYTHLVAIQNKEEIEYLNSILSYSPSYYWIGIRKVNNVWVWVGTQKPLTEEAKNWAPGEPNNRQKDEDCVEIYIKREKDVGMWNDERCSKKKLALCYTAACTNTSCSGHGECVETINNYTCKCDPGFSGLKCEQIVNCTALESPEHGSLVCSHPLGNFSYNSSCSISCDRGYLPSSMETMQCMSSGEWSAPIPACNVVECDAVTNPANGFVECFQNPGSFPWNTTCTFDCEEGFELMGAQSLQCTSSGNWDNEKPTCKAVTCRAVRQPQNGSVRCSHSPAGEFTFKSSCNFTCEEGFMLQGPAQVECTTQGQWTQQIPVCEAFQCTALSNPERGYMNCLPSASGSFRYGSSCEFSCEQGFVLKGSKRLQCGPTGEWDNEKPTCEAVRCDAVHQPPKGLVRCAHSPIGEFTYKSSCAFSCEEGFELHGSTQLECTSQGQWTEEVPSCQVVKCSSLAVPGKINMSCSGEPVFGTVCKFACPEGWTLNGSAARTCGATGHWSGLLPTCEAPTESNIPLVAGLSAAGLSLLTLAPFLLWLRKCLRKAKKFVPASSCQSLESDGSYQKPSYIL
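Assay system: HUVEC primary endothelial cells. Input: 3,000 HUVEC seeded per well. Doses: one compound dose added by pin transfer. Read-out basis: % PE-positive cells. Benchmarks: TNF-alpha high, DMSO low. Detection: immunofluorescence imaging. Buffer or medium: EGM-2, gelatin.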
DENV2 CPE: inhibitors of DENV2 cytopathic effect, primary screen, cell-based, plate reader, single concentration | DENV2-infected cells, cytopathic effect rescue | CPE inhibition, % at 9.99 µM | hit rate 1.7% among 350,000 | AID 651640, 2012; in the data active means CPE inhibition above about 20%, passing the limit was not always enough; inconclusive means no clear call, values can overlap the other calls; tested in BHK-21 cells;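 further: 0% = median of neutral control wells and 100% = median of positive control wells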
miR-122 sensor: miR-122 Renilla sensor signal increase in Huh7, primary screen, miR-122 inhibitor project, cell-based, single point, plate reader; hit rate 0.3% among 340,000; activation (reporter increase), % at 12.5 µM; Huh7 miR-122 Renilla luciferase sensor, 48 h; neutral wells = 0, positive control = 100;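 active means mean replicate activation score at least 90 and every replicate individually at or above 90; inconclusive means only one of the two criteria met; inactive means neither criterion met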;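 further: higher luciferase means less miR-122 activity so hits act as miR-122 inhibitors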
AID977621: growth inhibition of wild-type GFP E. coli, dose response, H69 mutant RFP, cherry-pick | shares compounds with rRNA inh HTS | activity change, negative = inhibition at 50 µM | 1,900 tested, under 10 active | E. coli wild-type GFP strain growth, fluorescence, 24 h;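 active means Wild-type ribosome reporter drop at least double the humanized mutant ribosome reporter drop, growth loss under a set limit; inconclusive means no clear call, values can overlap the other calls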;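 further: wild-type GFP and H69 mutant RFP strains grown together 50/50 in each well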
AID977628: E. coli growth inhibition, wild-type GFP versus h24 humanized RFP strain, dose response, h24 mutant RFP vs wild-type GFP, cherry-pick; shares compounds with rRNA inh HTS; E. coli WT GFP strain growth, fluorescence, 24 h; activity change, negative = inhibition at 50 µM; 1,900 tested, under 10 active; AID 977628, 2014;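 active means compound lowering the normal-ribosome reporter at least twice as much as the humanized-ribosome reporter, growth loss under a set limit; inconclusive means no clear call, values can overlap the other calls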;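 further: wild-type GFP and h24 humanized RFP strains co-cultured 1 to 1 per well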
Starred values were filed as active, the others as inactive; [ ] = dose if it differs, or a comment. The list is not random: actives were taken first. Their share in the collection is about 3.1%.

What do the screens show for `C[C@@H]1CN([C@H](C)CO)C(=O)c2cc(-c3ccncc3)cnc2O[C@H]1CN(C)C(=O)C1CCC1`?
rRNA inh HTS: 2; E-sel inducer: 1; miR-122 sensor: -5[16.7 µM]

How did COc1ccc(S(=O)(=O)Nc2ccc3c(c2)C(=O)N([C@H](C)CO)C[C@@H](C)[C@@H](CN(C)Cc2ccc(C(=O)Nc4ccccc4N)cc2)O3)cc1 do in these assays?
Cneo AK release: 1; rRNA inh HTS: -3; E-sel inducer: 2; DENV2 CPE: -2; miR-122 sensor: 13[16.7 µM]

What do the screens show for `Brc1ccc(Nc2ncnc3[nH]ncc23)cc1`?
Cneo AK release: 0; rRNA inh HTS: -20*; E-sel inducer: 0; DENV2 CPE: 1; miR-122 sensor: 0; AID977621: -12

What do the screens show for `O=C(C[C@H]1CC[C@@H]2NC[C@H](O)COC[C@H]2O1)NCCN1CCCC1`?
rRNA inh HTS: 2; E-sel inducer: 0; DENV2 CPE: -6

Results for O=C1CCCN1CCCNc1ncnc2c1[nH]c1ccc(Cl)cc12 ?
Cneo AK release: -4; rRNA inh HTS: -23*; AID977621: -22

What do the screens show for `COc1ccc(NC(=S)Nc2ccc(C)c(Cl)c2)cc1OC`?
Cneo AK release: 2; rRNA inh HTS: -40; E-sel inducer: 4; DENV2 CPE: 2; miR-122 sensor: -2

How did COC(=O)CCCC1=CC2=CC(=O)C(C)(OC(=O)c3cccs3)C(=O)C2=CN1CCc1c[nH]c2ccccc12 (stereo not drawn) do in these assays?
Cneo AK release: 0; rRNA inh HTS: -2; E-sel inducer: 2; DENV2 CPE: 1; miR-122 sensor: -1

Results for C[C@@H]1CCCCO[C@@H](CN(C)C(=O)Nc2ccc(F)cc2)[C@H](C)CN([C@@H](C)CO)C(=O)c2cc(NS(=O)(=O)c3ccc(Cl)cc3)ccc2O1 ?
Cneo AK release: -3; rRNA inh HTS: -3; E-sel inducer: 0; DENV2 CPE: -2; miR-122 sensor: -11[16.7 µM]

What do the screens show for `CN(c1ccc(C(=O)NCc2cccs2)cc1)S(=O)(=O)c1ccccc1`?
rRNA inh HTS: -18*; E-sel inducer: 5; DENV2 CPE: -1; miR-122 sensor: 16; AID977621: -5.3; AID977628: -4.9

What do the screens show for `Cc1cc(C)cc(NS(=O)(=O)c2cc(C(=O)NCc3ccccn3)ccc2Cl)c1`?
Cneo AK release: 8; rRNA inh HTS: -20*; E-sel inducer: 0; DENV2 CPE: 2; miR-122 sensor: 88; AID977621: -3.2; AID977628: -8

What do the screens show for `CCc1nnc(NS(=O)(=O)c2ccc(NC(=O)c3cccc(Cl)c3)cc2)s1`?
rRNA inh HTS: -17*; E-sel inducer: 5; DENV2 CPE: 2; miR-122 sensor: 6; AID977621: inconclusive; AID977628: inconclusive

What do the screens show for `CS(=O)(=O)N(CC(=O)N1CCc2ccccc2C1)c1cccc(Br)c1`?
Cneo AK release: 1; rRNA inh HTS: -23*; DENV2 CPE: -1; miR-122 sensor: 3; AID977621: -7.3; AID977628: inconclusive

What do the screens show for `CCCNc1ccc(C(=O)OCC)cc1[N+](=O)[O-]`?
Cneo AK release: 1; rRNA inh HTS: -31*; E-sel inducer: 4; miR-122 sensor: 6; AID977621: -6.2; AID977628: -12

What do the screens show for `C[C@H]1CN([C@@H](C)CO)C(=O)c2cc(-c3ccc(F)cc3)cnc2O[C@@H]1CN(C)C(=O)c1ccncc1`?
rRNA inh HTS: 1; E-sel inducer: 0; miR-122 sensor: -1[16.7 µM]

How did O=[N+]([O-])c1cncc([N+](=O)[O-])c1Nc1cccc(O)c1 do in these assays?
Cneo AK release: -2; rRNA inh HTS: -26*; DENV2 CPE: 2; miR-122 sensor: 1; AID977628: -11

How did COc1ccc(S(=O)(=O)n2cccc2)cc1 do in these assays?
Cneo AK release: 4; rRNA inh HTS: -23*; E-sel inducer: 0; DENV2 CPE: 3; miR-122 sensor: 4; AID977621: inconclusive; AID977628: inconclusive

What do the screens show for `Cc1cc(NC(=O)CCN2C(=O)C3C4C=CC(C4)C3C2=O)ccc1Br` (stereo not drawn)?
Cneo AK release: -13; rRNA inh HTS: -21*; E-sel inducer: 0; DENV2 CPE: 0; miR-122 sensor: -5; AID977621: -8.3; AID977628: -18

What do the screens show for `O=C(Nc1cccc(F)c1)N1[C@@H]2CNC[C@H]1C2c1ccc(-c2ccncc2)cc1` (stereo partly drawn)?
rRNA inh HTS: -25*; E-sel inducer: 0; DENV2 CPE: -10; AID977621: -18; AID977628: -1.7

Results for O=C(CCCOc1ccccc1)NCCc1nc2ccccc2[nH]1 ?
Cneo AK release: -1; rRNA inh HTS: -19*; E-sel inducer: 2; DENV2 CPE: 20; miR-122 sensor: -1; AID977628: 6.4

Results for Cc1noc(C)c1NC(=O)Nc1ccc2c(c1)C(=O)N([C@@H](C)CO)C[C@@H](C)[C@H](CN(C)C(=O)Nc1ccc3c(c1)OCO3)OCCCC[C@@H](C)O2 ?
Cneo AK release: 4; rRNA inh HTS: 1; E-sel inducer: 0; DENV2 CPE: 9; miR-122 sensor: 6[16.7 µM]; AID977621: inconclusive; AID977628: 13

What do the screens show for `COc1ccc(NC(=O)Nc2cccc3c2O[C@H](CN(C)S(=O)(=O)c2ccc(C)cc2)[C@H](C)CN([C@@H](C)CO)C3=O)cc1`?
Cneo AK release: -6; rRNA inh HTS: -19*; E-sel inducer: -2; DENV2 CPE: -6; miR-122 sensor: 5[16.7 µM]; AID977628: inconclusive

How did CCS(=O)(=O)N1CCN(c2ccnc3cc(Cl)ccc23)CC1 do in these assays?
Cneo AK release: 1; rRNA inh HTS: -21*; E-sel inducer: 6; DENV2 CPE: -1; miR-122 sensor: 3; AID977621: -4.3

What do the screens show for `CN(C(=O)c1cccc(NC(=O)Cc2ccc(NC(=O)C3CCN(C(=O)C4CC4)CC3)cc2)c1)C1CCC1`?
Cneo AK release: -5; rRNA inh HTS: 5; E-sel inducer: -6; DENV2 CPE: 10

How did Fc1ccccc1C1CCN(Cc2nc(COc3ccccc3)no2)C1 (stereo not drawn) do in these assays?
Cneo AK release: 0; rRNA inh HTS: -16*; E-sel inducer: 0; DENV2 CPE: -2; miR-122 sensor: 0; AID977621: -8.3; AID977628: -2

What do the screens show for `COC(=O)C1=C(C)N(Cc2ccc(Br)cc2)C(=S)NC1c1cccc(OC)c1` (stereo not drawn)?
rRNA inh HTS: 0; E-sel inducer: 0; DENV2 CPE: 7

What do the screens show for `O=C(NC[C@@H]1[C@H](c2ccccc2)[C@@H](CO)N1C(=O)C1CCC1)NC1CCCC1`?
Cneo AK release: 0; rRNA inh HTS: -2; E-sel inducer: 0; DENV2 CPE: 16; miR-122 sensor: -7[16.7 µM]
